Reference: ChEMBL document CHEMBL3232815, “Synthesis and anticonvulsant activity of some new pyrazolo[3,4-b]pyrazines and related heterocycles” (2014)

What was measured:
Assay type in all cases: functional
Conditions in all cases: route intraperitoneal
Mus musculus [1] = assay: Anticonvulsant activity in Swiss Webster mouse assessed as PTZ-induced clonic seizures at 10 mg/kg, ip pretreated 20 mins before PTZ challenge and measured 1 hr post PTZ challenge relative to control
Summary of the method: (§1)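 Male adult Swiss–Webster mice, 22–30 g, 12 h light/dark cycle at 25 °C, food and water ad libitum. Compound 10 mg/kg ip (0.2% in corn oil), one group per compound (8 animals), 20 min before PTZ 75 mg/kg ip (1.5% in saline). Watched 1 h for seizure onset (min) and % animals convulsing; 24 h survival noted. Phenobarbital 30 mg/kg reference; p vs PTZ group.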

Mus musculus [2] = assay: Anticonvulsant activity in Swiss Webster mouse assessed as PTZ-induced tonic seizures at 10 mg/kg, ip pretreated 20 mins before PTZ challenge and measured 1 hr post PTZ challenge relative to control; summary of the method: as §1
Mus musculus [3] = assay: Anticonvulsant activity in Swiss Webster mouse assessed as survivors level at 10 mg/kg, ip pretreated 20 mins before PTZ challenge and measured 24 hrs post PTZ challenge relative to control
Summary of the method: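 Male adult Swiss–Webster mice (22–30 g), 8 per group. Compounds are given ip at 10 mg/kg (0.2% in corn oil) 20 min before PTZ 75 mg/kg ip (1.5% in saline), the minimal convulsive dose. Animals are watched for 1 h after PTZ. Survivors are counted at 24 h and expressed as % survivors against the PTZ-only control. Significance is tested at p<0.05 and p<0.01.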

Mus musculus [4] = assay: Anticonvulsant activity in Swiss Webster mouse assessed as survivors level at 30 mg/kg, ip pretreated 20 mins before PTZ challenge and measured 24 hrs post PTZ challenge relative to control
Summary of the method: (§2)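 Male adult Swiss–Webster mice (22–30 g), 8 per group, with a 12 h light/dark cycle at 25 °C. The reference drug phenobarbital sodium is given at 30 mg/kg ip 20 min before PTZ 75 mg/kg ip (1.5% solution in saline). Clonic and tonic seizure onset (min) and % animals convulsing are scored over 1 h. Survivors are counted at 24 h. Comparison is with the PTZ-only group.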

Mus musculus [5] = assay: Anticonvulsant activity in Swiss Webster mouse assessed as PTZ-induced clonic seizures at 30 mg/kg, ip pretreated 20 mins before PTZ challenge and measured 1 hr post PTZ challenge relative to control; summary of the method: as §2
Mus musculus [6] = assay: Anticonvulsant activity in Swiss Webster mouse assessed as PTZ-induced tonic seizures at 30 mg/kg, ip pretreated 20 mins before PTZ challenge and measured 1 hr post PTZ challenge relative to control; summary of the method: as §2

Cc1nn(-c2ccccc2)c2nc(-c3ccccc3)c(C(=O)NN3C(=O)CSC3c3ccc([N+](=O)[O-])cc3)nc12 (stereo not given)
Activity (Mus musculus [1]): 87.5% | Activity (Mus musculus [2]): 25% | survival at 10 mg/kg (Mus musculus [3]): 75%

Cc1nn(-c2ccccc2)c2nc(-c3ccccc3)c(C(=O)NN3C(=O)CSC3c3ccc(Cl)cc3)nc12 (stereo not given)
Activity (Mus musculus [1]): 75% | Activity (Mus musculus [2]): 25% | survival at 10 mg/kg (Mus musculus [3]): 75%

Cc1nn(-c2ccccc2)c2nc(-c3ccccc3)c(-c3nn4cc(-c5ccccc5)nc4s3)nc12
Activity (Mus musculus [1]): 87.5% | Activity (Mus musculus [2]): 12.5% | survival at 10 mg/kg (Mus musculus [3]): 87.5%

Cc1nn(-c2ccccc2)c2nc(-c3ccccc3)c(C(=O)NN3C(=O)CSC34CCCC4)nc12
Activity (Mus musculus [1]): 100% | Activity (Mus musculus [2]): 25% | survival at 10 mg/kg (Mus musculus [3]): 75%

Cc1nn(-c2ccccc2)c2nc(-c3ccccc3)c(C(=O)NN3C(=O)CSC3c3ccccc3)nc12 (stereo not given)
Activity (Mus musculus [1]): 75% | Activity (Mus musculus [2]): 12.5% | survival at 10 mg/kg (Mus musculus [3]): 87.5%

Cc1nn(-c2ccccc2)c2nc(-c3ccccc3)c(C(=O)NN3C(=O)CSC34CCCCC4)nc12
Activity (Mus musculus [1]): 100% | Activity (Mus musculus [2]): 100% | survival at 10 mg/kg (Mus musculus [3]): 0%

COc1ccc(C2SCC(=O)N2NC(=O)c2nc3c(C)nn(-c4ccccc4)c3nc2-c2ccccc2)cc1OC (stereo not given)
Activity (Mus musculus [1]): 87.5% | Activity (Mus musculus [2]): 0% | survival at 10 mg/kg (Mus musculus [3]): 100%

CCC1(c2ccccc2)C(=O)N=C([O-])NC1=O.[Na+] (stereo not given) [PHENOBARBITAL SODIUM]
survival at 30 mg/kg (Mus musculus [4]): 100% | Activity (Mus musculus [5]): 0% | Activity (Mus musculus [6]): 0%

Cc1nn(-c2ccccc2)c2nc(-c3ccccc3)c(-c3nn4cc(-c5ccc(Br)cc5)nc4s3)nc12
Activity (Mus musculus [1]): 87.5% | Activity (Mus musculus [2]): 37.5% | survival at 10 mg/kg (Mus musculus [3]): 62.5%

Cc1nn(-c2ccccc2)c2nc(-c3ccccc3)c(C(=O)NN3C(=O)CSC3(C)C)nc12
Activity (Mus musculus [1]): 100% | Activity (Mus musculus [2]): 75% | survival at 10 mg/kg (Mus musculus [3]): 25%
